Screening data deposited in PubChem by The Scripps Research Institute Molecular Screening Center.
Compounds with a hit are over-represented: about 3.3% of the library has one in this group of screens.
UHRF1 MBD2 ctr – human UHRF1 methylated DNA binding inhibitors; inhibition, % at 4.4 µM; 0.75% of 370,000 active; UHRF1 binding to methylated oligo, TR-FRET; Q96T88; in the data active means inhibition above about 21%;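 further: UHRF1 SRA domain binding a hemimethylated CpG hairpin DNA probe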
Target sequence (Q96T88 whole entry, looked up, the tested form may be a part): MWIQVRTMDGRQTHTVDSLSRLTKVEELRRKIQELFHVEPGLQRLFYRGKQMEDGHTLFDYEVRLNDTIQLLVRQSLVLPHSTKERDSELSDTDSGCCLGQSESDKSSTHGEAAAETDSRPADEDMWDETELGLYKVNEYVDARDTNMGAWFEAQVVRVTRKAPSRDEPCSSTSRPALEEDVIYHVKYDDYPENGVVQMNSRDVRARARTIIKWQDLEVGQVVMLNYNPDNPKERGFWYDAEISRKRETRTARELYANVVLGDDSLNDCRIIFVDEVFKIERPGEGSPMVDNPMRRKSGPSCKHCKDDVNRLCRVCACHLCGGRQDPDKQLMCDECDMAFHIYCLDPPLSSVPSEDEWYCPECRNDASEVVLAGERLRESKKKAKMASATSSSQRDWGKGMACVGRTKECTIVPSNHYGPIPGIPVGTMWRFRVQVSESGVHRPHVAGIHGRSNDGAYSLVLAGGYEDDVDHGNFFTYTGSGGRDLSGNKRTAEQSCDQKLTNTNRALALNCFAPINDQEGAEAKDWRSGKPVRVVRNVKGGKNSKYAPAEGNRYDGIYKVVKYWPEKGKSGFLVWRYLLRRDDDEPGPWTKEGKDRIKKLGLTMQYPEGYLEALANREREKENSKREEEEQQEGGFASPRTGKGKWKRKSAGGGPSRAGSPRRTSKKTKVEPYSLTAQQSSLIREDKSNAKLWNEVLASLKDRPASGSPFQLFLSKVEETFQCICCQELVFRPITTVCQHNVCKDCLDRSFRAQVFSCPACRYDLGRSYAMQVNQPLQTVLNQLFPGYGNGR
TDP2 inh – TDP2 (human) inhibition, absorbance primary screen | recombinant TDP2, T5PNP hydrolysis, p-nitrophenol absorbance 415 nm | AID 720702 | 0.34% of 370,000 active | inhibition, % at 12.8 µM | O95551;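 active means inhibition above the mean of all tested compounds plus 3 SD, set per campaign, cut at about 25% in these data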
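System – recombinant human TDP2 · Amount – 120 nM TDP2 per well · Buffer or medium – Mg2+-containing Tris-HCl buffer, pH 7.5 · Reagent – T5PNP substrate, 5 mM · Dosing – 12.8 µM single point, 1% DMSO · Incubation – 2 h at 37 °C · Measured by – epi absorbance · Read-out basis – percent inhibition · Benchmarks – high control without enzyme, low control DMSO plus TDP2 · Repeats – singlicate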
MBD2 inh – MBD2-methylated oligo binding inhibition | Q9UBB5 | TR-FRET, MBD2 binding to methylated oligonucleotide | inhibition, % at 4.4 µM | 0.31% of 370,000 active; in the data active means inhibition above about 13%
LEDGF integ inh – blocks HIV-1 LEDGF/p75-dependent DNA integration | TR-FRET IN-LEDGF/p75 DNA integration, Eu/Cy5 | inhibition, % at 3.7 µM | 0.64% of 370,000 active | AID 743269;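 active means inhibition above the screen-wide mean plus 3 SD, cut at about 13% in these data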;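 further: signal is the Cy5 over europium emission ratio at 671 and 618 nm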
PRMT1 FP inh – inhibitors of human PRMT1; Q99873; recombinant PRMT1, activity-based probe fluorescence polarization; AID 652257; 1.3% of 370,000 active; inhibition, % at 2.79 µM;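 active means inhibition above about 21% made by adding two undisclosed values, limit read from the data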
SIAE primary – blocks human sialic acid acetylesterase | Q9HAT2 | SIAE FP-Rh probe binding, fluorescence polarization | inhibition, % at 9.66 µM | 0.69% of 370,000 active | AID 1053197;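 active means inhibition above a cutoff: mean of compounds within the control limits plus 3 SD of those, cut at about 17% in these data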
Numbers stand for hits; – = inactive.

SMILES	UHRF1 MBD2 ctr	TDP2 inh	MBD2 inh	LEDGF integ inh	PRMT1 FP inh	SIAE primary
COC(=O)C1=C(C)N(Cc2cccc(C(F)(F)F)c2)C(=NCc2ccccc2C(F)(F)F)NC1c1cccc(F)c1 (stereo not given)	–	–	–	–	–	–
CCCCCc1nnc(NC(=O)c2ccc3nc[nH]c3c2)s1	57	–	–	–	–	–
O=C(c1ccccc1)C1CCN(c2ncnc3sccc23)CC1	–	–	–	–	–	–
Cc1cc(C)cc(NC(=S)Nc2cccc3ccccc23)c1	66.5	–	–	–	–	–
NC(=O)CN1CCN(c2ccccc2F)CC1	–	–	–	–	–	–
O=C(O)C1=C(C2CCCCC2)C(=O)c2ccccc21	–	–	–	–	–	–
Cc1cc(C)n(-c2ccc(F)cc2)c(=O)c1C(=O)O	23	–	–	–	–	–
CCOC(=O)C1=C(C)NC(=S)NC1c1ccco1 (stereo not given)	–	–	–	–	–	–
Cc1cccc(CSC2=NCCN2C(=O)c2ccc(Br)o2)c1	46	–	–	–	–	–
CS(=O)(=O)Nc1ccc(C(=O)NCCc2ccccc2)cc1	–	–	–	–	–	19
CCn1c(SCC(=O)N/N=C/C=C\c2ccco2)nc2ccccc21	–	–	–	–	21	–
COC(=O)[C@]12C[C@H](CC(=O)N3CCSCC3)C(=O)N(Cc3ccco3)C1=C[C@H](C1CCCC1)O[C@@H]2C	–	–	–	–	–	–
O=C(Nc1cccc(F)c1)/C(=C\c1ccco1)NC(=O)c1cccs1	–	–	–	–	23.3	–
O=C(N/N=C/c1ccc(O)c(O)c1O)/C(=C/c1ccc([N+](=O)[O-])cc1)NC(=O)c1ccccc1	–	–	–	–	24.4	–
COC(=O)[C@]12C[C@H](CC(=O)NCCCN3CCCC3=O)C(=O)N(CCc3ccc(OC)c(OC)c3)C1=C[C@H](C(C)C)O[C@@H]2C1CC1	–	–	–	–	–	–
N#Cc1cccc(NC(=O)OC2CCC23CCC(c2ccccc2)CC3)c1 (stereo not given)	–	–	–	–	–	–
CC(=O)c1cccc(CN2CCCC(C(=O)Nc3cccc(-n4cccn4)c3)C2)c1 (stereo not given)	–	–	–	–	22	–
O=c1c(OC2OC(CO)C(O)C(O)C2O)c(-c2ccc(O)c(O)c2)oc2cc(O)cc(O)c12 (stereo not given)	–	–	–	70	–	–
COc1cc(/C=C2\CC/C(=C\c3cc(OC)c(O)c(OC)c3)C2=O)cc(OC)c1O	–	–	–	34	27	–
Cc1ccccc1OCC(=O)NCC(=O)OCC(=O)c1ccc([N+](=O)[O-])cc1	–	–	–	–	24	–
CC(=O)Nc1cccc(NC(=O)c2cccc(-c3ccc(O)cc3)c2)c1	–	–	–	–	–	–
Cc1ccc(Cc2c(-c3ccc(C)cc3)nc3ccc(Cl)cn23)cc1	–	–	–	–	–	–
CC(C)(C)NC(=O)C(c1cccnc1)N(C(=O)c1cccs1)c1ccc(C(C)(C)C)cc1 (stereo not given)	–	–	–	–	–	–
Cc1cc(-c2n[nH]c(=S)n2N=Cc2ccc(O)cc2)n[nH]1	–	–	–	–	–	–
CCOC(=O)C(C)Oc1cc(Cl)c(C=O)cc1OC (stereo not given)	62	–	–	–	–	–
SMILES	UHRF1 MBD2 ctr	TDP2 inh	MBD2 inh	LEDGF integ inh	PRMT1 FP inh	SIAE primary
CCN1C(=O)[C@H]2[C@H]3CN=C(SCc4ccccc4)N3[C@@](CC)(C(=O)OC)[C@H]2C1=O	–	–	–	–	–	–
O=C(O)C1(Nc2ccc([N+](=O)[O-])cc2[N+](=O)[O-])CCCC1	–	–	–	–	23	–
O=C(Cc1ccccc1)NC1CCCCN(Cc2cccc(Cl)c2)C1=O (stereo not given)	–	–	–	–	–	–
CCCNC(=O)OC1CC2CC1[C@H]1CCCCN1C2=O (stereo not given in full)	23	–	–	–	–	–
Clc1cccc(C2Nc3cccc4cccc(c34)N2)c1	–	–	–	–	–	–
COC(=O)[C@]12C[C@H](CC(=O)NCc3ccccc3)C(=O)N(Cc3ccc(Cl)cc3Cl)C1=C[C@H](C(C)(C)C)O[C@@H]2C	–	–	–	–	–	–
Oc1ccc(C2CNCc3sccc32)cc1O (stereo not given)	–	–	–	–	46	–
